ChEMBL document CHEMBL4033621, “Design, synthesis and biological evaluation of new pyrazolyl-ureas and imidazopyrazolecarboxamides able to interfere with MAPK and PI3K upstream signaling involved in the angiogenesis” (Eur J Med Chem, 2017)
Active and inactive are the calls of the source. No cut-off for these calls is given here.

Tests used:
Homo sapiens [1] = organism: Homo sapiens; assay: Effect on VEGF-stimulated MAPK signaling pathway in HUVEC assessed as p38 MAPK phosphorylation level at 20 uM pretreated for 10 mins followed by VEGF stimulation and subsequent compound addition measured after 20 mins by Western blot analysis relative to control
Procedure, shortened: (§1)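 HUVEC grown to confluence in M199 with 10% FCS, ECGS, heparin, hydrocortisone, then starved ≥4 h in medium alone. Pre-incubated 10 min at 37°C with compound 20 µM in DMSO, then VEGF 50 ng/mL plus compound for 20 min. Lysates (30 µg) immunoblotted for phospho-ERK1/2, phospho-p38MAPK or phospho-Akt, with tubulin as loading control. ECL detection, densitometry. Results given relative to VEGF+DMSO on the same blot (100%), ≥2 independent experiments.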

HUVEC = assay: Antimigratory activity against VEGF-stimulated HUVEC at 20 uM measured up to 15 hrs in presence of CMFDA probe by microscopy-based wound healing assay; type: functional, cell-based; settings: Homo sapiens
Procedure, shortened: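 Confluent HUVEC (48 h growth) labelled with CMFDA (1:5000 of 10 mM stock), scratched with sterile tip, washed with PBS, then given VEGF 50 ng/mL plus compound 20 µM (DMSO control). Wounds imaged at 0 and 15 h by microscopy. Colonized area = area 0 h − area 15 h, expressed as percent of control set at 100%.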

Homo sapiens [2] = organism: Homo sapiens; assay: Effect on VEGF-stimulated PI3K signaling pathway in HUVEC assessed as AKT phosphorylation level at 20 uM pretreated for 10 mins followed by VEGF stimulation and subsequent compound addition measured after 20 mins by Western blot analysis relative to control; procedure, shortened: as §1
Homo sapiens [3] = organism: Homo sapiens; assay: Effect on VEGF-stimulated MAPK signaling pathway in HUVEC assessed as ERK1/2 phosphorylation level at 20 uM pretreated for 10 mins followed by VEGF stimulation and subsequent compound addition measured after 20 mins by Western blot analysis relative to control; procedure, shortened: as §1

SMILES	Activity (Homo sapiens [1])	Activity (HUVEC)	Activity (Homo sapiens [2])	Activity (Homo sapiens [3])
CC(C)(C)c1cc2n(n1)CC(c1ccccc1)N2C(=O)Nc1ccccc1F (stereo not given)	Active	inactive	inactive	
CCOC(=O)c1cc(NC(=O)Nc2cccc(F)c2)n(CC(O)c2ccccc2)n1 (stereo not given)	Active	inactive	51%	Active
CC(C)(C)c1cc(NC(=O)Nc2ccc(F)cc2)n(CC(O)c2ccccc2)n1 (stereo not given)	-70%	inactive	-83%	-67%
CCOC(=O)c1cc2n(n1)CC(c1ccccc1)N2C(=O)Nc1cccc(F)c1 (stereo not given)	Active	inactive	Active	
CC(C)(C)c1cc2n(n1)CC(c1ccccc1)N2C(=O)Nc1ccc(F)cc1 (stereo not given)	Active	inactive	Active	
CCOC(=O)c1cnn(CC(=O)c2ccccc2)c1NC(=O)Nc1cccc(F)c1	Active	inactive	63%	Active
CCOC(=O)c1cnn(CC(=O)c2ccccc2)c1NC(=O)Nc1cccc(C(F)(F)F)c1	Active	inactive	Active	Active
CCOC(=O)c1cc2n(n1)CC(c1ccccc1)N2C(=O)Nc1ccccc1F (stereo not given)	Active	inactive	inactive	
CCOC(=O)c1cc(NC(=O)Nc2cccc(C(F)(F)F)c2)n(CC(O)c2ccccc2)n1 (stereo not given)	-61%	inactive	inactive	Active
CCOC(=O)c1cc2n(n1)CC(c1ccccc1)N2C(=O)Nc1cccc(C(F)(F)F)c1 (stereo not given)	Active	inactive	Active	-75%
CCOC(=O)c1cnn2c1N(C(=O)Nc1cccc(C(F)(F)F)c1)C(c1ccccc1)C2 (stereo not given)	200 to 300%	inactive	Active	-26%
CCOC(=O)c1cnn(CC(=O)c2ccccc2)c1NC(=O)Nc1ccc(F)cc1	Active	inactive	96%	Active
CC(C)(C)c1cc(NC(=O)Nc2cccc(F)c2)n(CC(O)c2ccccc2)n1 (stereo not given)	199%	inactive	Active	Active
CC(C)(C)c1cc(NC(=O)Nc2cccc(C(F)(F)F)c2)n(CC(O)c2ccccc2)n1 (stereo not given)	Active	inactive		Active
CCOC(=O)c1cnn(CC(O)CC)c1NC(=O)Nc1cccc(C(F)(F)F)c1 (stereo not given)	Active	inactive	Active	inactive
O=C(c1cnn2c1N(C(=O)Nc1cccc(C(F)(F)F)c1)C(c1ccccc1)C2)N1CCCCC1 (stereo not given)	200 to 300%	inactive	Active	83%
CCOC(=O)c1cnn(CC(C)O)c1NC(=O)Nc1cccc(C(F)(F)F)c1 (stereo not given)	Active	inactive	Active	Active
CCOC(=O)c1cc2n(n1)CC(c1ccccc1)N2C(=O)Nc1ccc(F)cc1 (stereo not given)	Active	inactive	Active	
CCCC(O)Cn1ncc(C(=O)OCC)c1NC(=O)Nc1cccc(C(F)(F)F)c1 (stereo not given)	180%	Active	-29%	-59%
NC(=O)c1cnn2c1N(C(=O)Nc1cccc(C(F)(F)F)c1)C(c1ccccc1)C2 (stereo not given)	200 to 300%	inactive	Active	inactive
CCOC(=O)c1cc(NC(=O)Nc2ccc(F)cc2)n(CC(O)c2ccccc2)n1 (stereo not given)	-81%	inactive	inactive	Active
CCOC(=O)c1cc(NC(=O)Nc2ccccc2F)n(CC(O)c2ccccc2)n1 (stereo not given)	97%	inactive	inactive	-89%
CC(C)(C)c1cc2n(n1)CC(c1ccccc1)N2C(=O)Nc1cccc(C(F)(F)F)c1 (stereo not given)	140%	inactive	Active	
CCOC(=O)c1cnn(CC(=O)c2ccccc2)c1NC(=O)Nc1ccccc1F	Active	inactive	inactive	inactive
CC(C)(C)c1cc2n(n1)CC(c1ccccc1)N2C(=O)Nc1cccc(F)c1 (stereo not given)	Active	inactive	Active	
CC(C)(C)c1cc(NC(=O)Nc2ccccc2F)n(CC(O)c2ccccc2)n1 (stereo not given)	-74%	inactive	inactive	Active
CCOC(=O)c1cnn(CC(O)c2ccccc2)c1NC(=O)Nc1cccc(C(F)(F)F)c1 (stereo not given)	150%	inactive	-37%	-70%
